Series [1] in a line: Elimination half life in cynomolgus monkey at 5 mg/kg, iv administered as bolus injection by LC-MS/MS analysis. The class given is ADME, organism-based, Macaca fascicularis. Also on record: dose 5 mg/kg, route intravenous. Particulars: in vivo, read-out: beta t1/2 (converted). A digest of the protocol: (§1)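 Cynomolgus monkeys (n = 3) received a nominal 5 mg/kg dose in 50 mM HEPES, TCEP-treated to prevent disulfide formation. Dosing was either an IV bolus via cephalic or saphenous vein or oral. Arterial cannula blood was collected into NEM-containing heparinized tubes for up to 9 days and analyzed by LC-MS/MS. Noncompartmental analysis gave t1/2 = 0.693/λz and F% = dose-normalized mean AUCinf p.o./i.v. ×100.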

The nature of series [2]: Elimination half life in cynomolgus monkey at 5 mg/kg, po by LC-MS/MS analysis. It counts as ADME, organism-based, Macaca fascicularis. Particulars: in vivo, read-out: beta t1/2 (converted). Also on record: dose 5 mg/kg, route oral. A digest of the protocol:
as §1

The test system of series [3] is Rattus norvegicus. Put plainly: Toxicity in Sprague-Dawley rat chronic constriction injury model assessed as paw withdrawal latencies on non-ligated side at 10 mg/kg/day, po. The class given is organism-based. Particulars: in vivo. Also on record: route oral.
The nature of series [4]: Phase 2 metabolic stability in dog liver microsomes assessed as compound remaining at 10 uM measured for 1 hr by LC-MS/MS analysis. It counts as ADME, Canis lupus familiaris. Particulars: read-out: Stability. In short, it runs like this:
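For glucuronidation, compound was preincubated at 37°C in 50 mM Tris-HCl, pH 7.5, with 0.5 mg/ml liver microsomes, 8 mM MgCl2 and 25 µg/ml alamethicin. Reactions were started in duplicate with 2 mM UDPGA (final). Samples were taken up to 1 h, quenched with acetonitrile containing internal standard, and compound disappearance was measured by LC-MS/MS.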
On the technique in general: Microsomes from liver hold many membrane-bound enzymes, among them those of drug oxidation.

Series [5] is described as follows: Phase 1 metabolic stability in mouse liver microsomes assessed as compound remaining at 10 uM measured for 1 hr by LC-MS/MS analysis in absence of cofactors. The class given is ADME. Particulars: read-out: Stability. In short, it runs like this: (§2)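 Cofactor-free controls were run for each microsomal incubation: 0.5 mg/ml liver microsomes with 10 µM compound, omitting cofactors, so that cofactor-independent degradation could be measured. Samples were taken up to 1 h, quenched with acetonitrile containing internal standard, and the percent remaining was determined by LC-MS/MS.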

Series [6] can be described thus: Phase 2 metabolic stability in human liver microsomes assessed as compound remaining at 10 uM measured for 1 hr by LC-MS/MS analysis in absence of cofactors. The class given is ADME. Particulars: read-out: Stability. In short, it runs like this: as §2
A short description of series [7]: Metabolic stability in cynomolgus monkey plasma assessed as compound remaining at 5 to 10 uM after 1 hr by LC-MS/MS analysis. It counts as ADME, cell-free, Macaca fascicularis. Particulars: read-out: Stability. A digest of the protocol: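 Compound at 5 and 10 µM was incubated at 37°C in Sprague-Dawley rat or cynomolgus monkey plasma. Aliquots taken at 0, 30 and 60 min were quenched with acetonitrile and analyzed by LC-MS/MS. Percent remaining = analyte/internal-standard area ratio at time t divided by that at time 0.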

Series [8] concerns Rattus norvegicus. Nature of the series: Apparent oral clearance in Sprague-Dawley rat at 0.1 mg/kg, po administered via gavage measured under fasted conditions by LC-MS/MS analysis. The class given is ADME, organism-based. Also on record: dose 0.1 mg/kg, route oral. Particulars: in vivo. In short, it runs like this:
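Fasted male Sprague-Dawley rats (280–330 g) received 0.1, 1, 10 or 30 mg/kg by oral gavage in 50 mM HEPES buffered saline, pH 7.4. Blood drawn at 0.25–24 h into heparin/NEM tubes; plasma analyzed by LC-MS/MS. Cmax taken as observed. AUC by linear trapezoidal rule with extrapolation by λz. Cl/F and Vd/F reported. Mean ± S.D., n = 4–9.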

Data on 1 compound can be found in ChEMBL document CHEMBL3526151, “Reversible disulfide formation of the glutamate carboxypeptidase II inhibitor E2072 results in prolonged systemic exposures in vivo” (Drug Metab Dispos, 2012).

The term CL/F denotes clearance divided by bioavailability, as obtained after extravascular dosing.

Turning to `O=C(O)c1cccc(-c2cccc(CCS)c2C(=O)O)c1`, the half-life is 23 h in series [1] and 9.57 h in series [2]. The Activity entry in the series on Rattus norvegicus [3] is “Non-toxic”. Further, the remaining at 1 h, 10 µM in series [4], in series [5] and in series [6] was greater than 90% in each case. For the same compound, the remaining at 1 h, up to 10 µM in series [7] is greater than 90%. The CL/F with Rattus norvegicus [8] turned out to be 8.5 mL/min/kg.
